Assay results reported in ChEMBL document CHEMBL5032509, “Design of a Stable Cyclic Peptide Analgesic Derived from Sunflower Seeds that Targets the κ-Opioid Receptor for the Treatment of Chronic Abdominal Pain” (J Med Chem, 2021).
pEC50, pKi: −log10 of the molar value. Calls of active or inactive are those of the source. The calls are words filed in the database; no cut-off is given here. Bridge positions count the residues as written; N and C are the ends. Square brackets hold non-standard residues; d marks the D form. Peptide text beside a SMILES is read from it. dNle = CCCC[C@@H](N)C(=O)O

Columns and labels:
[1] = target: Kappa-type opioid receptor (Mus musculus) (UniProt P33534); assay: Agonist activity at mouse KOR expressed in HEK293 cell assessed as maximal inhibition of cAMP concentration incubated for 1 hrs by time-resolved fluorescence resonance energy transfer assay relative to control; format: functional, cell-based; conditions: filed as agonist
Summary of the method: (§1)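 HEK293 cells stably expressing mouse KOR, 2000 cells/well, exposed to log-spaced peptide concentrations with forskolin (10 µM final) for 30 min at 37 °C. Eu-cryptate cAMP and d2-labelled anti-cAMP antibody then added for 1 h at room temperature. HTRF read as the 665/620 nm ratio, in triplicate. Three-parameter fit with bottom fixed at zero and slope one gives EC50 and Emax. Normalised to the highest dyn A 1–13 concentration (100%).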

[2] = Stability of the compound in simulated gastric fluid at pH 1.2 assessed as drug degradation by UPLC-UV analysis; format: ADME
Summary of the method: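 Peptide stock (2 mM in water) diluted 5:95 into USP simulated gastric fluid, pepsin added after adjusting to pH 1.2, incubated at 37 °C. Aliquots taken at 0, 15, 30 min and 1, 3, 6 h, quenched in ice-cold methanol. Data fitted to exponential decay for half-life.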

[3] = target: T1, Kappa-type opioid receptor (Mus musculus, UniProt P33534); assay: Displacement of [3H]-diprenorphine from mouse KOR expressed in HEK293 cell membranes by radioligand binding assay relative to control; parameters: species or system Cell membrane
Summary of the method: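 Membranes from HEK293 cells stably expressing mouse KOR (7 µg/assay). Filtered onto PEI-soaked GF/C filters. Specific binding = total minus nonspecific, normalized to binding without peptide. […]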

[4] = target: T1, Kappa-type opioid receptor; assay: Agonist activity at mouse KOR expressed in HEK293 cell assessed as inhibition of cAMP concentration incubated for 1 hrs by time-resolved fluorescence resonance energy transfer assay; format: functional, cell-based
Summary of the method: as §1, with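 “temperature.” for “temperature. HTRF read as the 665/620 nm ratio, in triplicate.”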

Mus musculus [5] = species on record: Mus musculus; assay: Analgesic activity in chronic visceral hypersensitivity-induced chronic abdominal pain mouse model assessed as reduction in colonic nociceptor mechano-sensitivity at 0.1 uM measured at 5 mins by Von Frey filament assay; format: functional
Summary of the method: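 Ex vivo colon with attached splanchnic nerves from male C57BL/6J mice, 28 days after DNBS-induced colitis. Colon superfused with carbogen-gassed modified Krebs at 34 °C. Single-unit extracellular recordings of nociceptor firing to 2 g von Frey filament stimulation, repeated after 5 min drug application via a metal ring over the receptive field.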

[6] = target: Kappa-type opioid receptor (Mus musculus) (UniProt P33534); assay: Displacement of [3H]-diprenorphine from mouse KOR expressed in HEK293 cell membranes at 100 nM by two-point binding assay; conditions: Cell membrane, filed as agonist
Summary of the method: (§2)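 Two-point competition at 10 µM and 100 nM peptide. Membranes (7 µg) from HEK293 cells stably expressing mouse KOR incubated with [3H]-diprenorphine (1 nM final) for 1 h at 37 °C in 50 mM Tris–HCl pH 7.4, 10 mM MgCl2, 0.1% BSA. Stopped by filtration onto PEI-soaked GF/C filters. Nonspecific binding subtracted; normalised to specific binding without peptide; mean ± SD.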

[7] = Toxicity in mouse assessed as […] by measuring flinch response in mouse at 5 mg/kg, ip measured at 60 mins by […]; format: organism-based; conditions: in vivo, 1 h
Summary of the method: (§3)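 Male C57BL/6N mice given 5 mg/kg i.p. in saline (vehicle 0.9% NaCl). Jump-flinch test 60 min post-injection: 1 min exploration, then 1 s foot shocks every 30 s at six intensities. Intensity at first flinch, vocalization and jump recorded. Mean ± SEM, one-way ANOVA with Fisher's LSD, N = 8–12/group.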

Mus musculus [8] = assay: Effect on healthy mouse assessed as visceromotor response measured at different colorectal distention pressure at 10 uM intra-colonic administration as enema by electromyography; format: ADME, organism-based; conditions: in vivo, other
Summary of the method: (§4)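 Healthy or CVH (DNBS 6 mg in 30% ethanol enema, 28 d recovery) female mice. Under brief isoflurane, 100 µL enema of saline vehicle or peptide (10 µM). EMG from abdominal muscle electrodes during balloon CRD at 20, 40, 50, 60 and 80 mmHg (20 s each), run 10–30 min after dosing. Rectified, integrated AUC; mean ± SEM.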

Mus musculus [9] = assay: Reduction in visceromotor response in chronic visceral hypersensitivity-induced chronic abdominal pain mouse model measured at different colorectal distention pressure at 10 uM intra-colonic administration as enema by electromyography; format: functional, organism-based; summary of the method: as §4
[10] = Toxicity in mouse assessed as motor coordination by measuring latency to fall in mouse at 5 mg/kg, ip measured at 45 mins by rotarod test; format: organism-based; conditions: in vivo, 0.75 h
Summary of the method: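 Male C57BL/6N mice (8 weeks) given 5 mg/kg i.p. in saline (10 µL/g); vehicle 0.9% NaCl. After habituation, drum accelerated from 4 to 40 rpm. Three trials 15 min apart, starting 45 min post-injection; latency to fall averaged. Mean ± SEM, one-way ANOVA with Fisher's LSD, N = 8–12/group.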

[11] = Toxicity in mouse assessed as […] by measuring jump response in mouse at 5 mg/kg, ip measured at 60 mins by […]; format: organism-based; conditions: in vivo, 1 h; summary of the method: as §3
[12] = target: T1, Kappa-type opioid receptor; assay: Agonist activity at EGFP-tagged mouse KOR expressed in HEK293 cells co-expressing beta-arrestin2 nano-luciferase assessed as beta-arrestin2 recruitment for 5 mins by BRET assay; format: functional, cell-based
Summary of the method: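 HEK293 cells co-transfected with human β-arrestin-2 nano-luciferase and mouse KOR-EGFP plasmids (1:10). After ≥16 h they were plated in phenol red-free DMEM with 10% FBS and left to adhere overnight, then serum-starved 1 h at 37 °C. Furimazine (1:50) added for 5 min at 37 °C, with a 5 min baseline. Peptide added for 5 min at 37 °C in triplicate. Luminescence read at 460 nm and EGFP fluorescence at 510 nm.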

Mus musculus [13] = species on record: Mus musculus; assay: Analgesic activity in chronic visceral hypersensitivity-induced chronic abdominal pain mouse model assessed as reduction in mechanical stimulation induced action potential firing of colonic nociception at 1 uM measured at 5 mins […]; format: functional
Summary of the method: (§5)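 Ex vivo colon with attached splanchnic nerve from DNBS-induced CVH mice. Colon superfused with carbogen-gassed modified Krebs at 34 °C. Single-unit extracellular recording of nociceptor firing to 2 g von Frey probing, repeated after 5 min ring application of peptide (1 µM), with or without 5 min nor-BNI pre-incubation. Paired t-test.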

Mu-type opioid receptor = Mu-type opioid receptor (Mus musculus, UniProt P42866); assay: Displacement of [3H]-diprenorphine from mouse MOR expressed in HEK293 cell membranes by radioligand binding assay relative to control; parameters: species or system Cell membrane
Summary of the method: (§6)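 Membranes from HEK293 cells stably expressing mouse DOR (20 µg/assay) or MOR (50 µg/assay). Incubated with 1 nM final [3H]-diprenorphine in 50 mM Tris–HCl pH 7.4, 10 mM MgCl2, 0.1% BSA for 1 h at 37 °C, in duplicate. Stopped by filtration onto PEI-soaked GF/C filters. Specific binding = total minus nonspecific, normalized to specific binding without peptide; n = 2.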

[14] = target: Kappa-type opioid receptor (Mus musculus) (UniProt P33534); assay: Displacement of [3H]-diprenorphine from mouse KOR expressed in HEK293 cell membranes at 10 uM by two-point binding assay; conditions: Cell membrane, filed as agonist; summary of the method: as §2
Mus musculus [15] = species on record: Mus musculus; assay: Analgesic activity in chronic visceral hypersensitivity-induced chronic abdominal pain mouse model assessed as reduction in colonic nociceptor mechano-sensitivity at 1 uM in presence of 0.1 uM nor-BNI measured at 5 mins […]; format: functional; summary of the method: as §5
[16] = target: Delta-type opioid receptor (Mus musculus, UniProt P32300); assay: Displacement of [3H]-diprenorphine from mouse DOR expressed in HEK293 cell membranes by radioligand binding assay relative to control; parameters: species or system Cell membrane; summary of the method: as §6
[17] = Toxicity in mouse assessed as […] by measuring vocalization in mouse at 5 mg/kg, ip measured at 60 mins by […]; format: organism-based; conditions: in vivo, 1 h

Chain of Kappa-type opioid receptor (Mus musculus) (P33534 whole entry): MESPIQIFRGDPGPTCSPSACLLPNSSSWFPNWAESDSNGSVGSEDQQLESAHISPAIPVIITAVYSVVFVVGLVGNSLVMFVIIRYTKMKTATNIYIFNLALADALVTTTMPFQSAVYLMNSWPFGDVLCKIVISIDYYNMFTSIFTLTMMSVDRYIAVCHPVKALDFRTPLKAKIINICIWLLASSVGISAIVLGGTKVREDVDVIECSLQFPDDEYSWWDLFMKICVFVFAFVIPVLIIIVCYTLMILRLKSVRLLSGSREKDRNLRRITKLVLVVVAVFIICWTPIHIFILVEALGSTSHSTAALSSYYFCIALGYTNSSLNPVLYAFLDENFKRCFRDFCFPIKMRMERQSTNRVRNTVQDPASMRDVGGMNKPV
T1 sequence (P33534 whole entry): as above
Chain of Mu-type opioid receptor (P42866 whole entry): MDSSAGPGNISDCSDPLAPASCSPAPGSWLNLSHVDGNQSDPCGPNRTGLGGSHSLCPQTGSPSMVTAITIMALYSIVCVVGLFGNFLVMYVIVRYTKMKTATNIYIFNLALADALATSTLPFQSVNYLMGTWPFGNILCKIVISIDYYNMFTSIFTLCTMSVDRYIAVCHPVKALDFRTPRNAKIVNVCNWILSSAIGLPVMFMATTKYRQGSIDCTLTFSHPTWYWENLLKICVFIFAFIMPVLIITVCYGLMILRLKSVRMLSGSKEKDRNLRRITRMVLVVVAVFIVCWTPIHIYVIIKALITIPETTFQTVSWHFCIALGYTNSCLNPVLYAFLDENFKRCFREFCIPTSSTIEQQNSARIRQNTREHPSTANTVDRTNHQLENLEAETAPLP
Chain of Delta-type opioid receptor (P32300 whole entry): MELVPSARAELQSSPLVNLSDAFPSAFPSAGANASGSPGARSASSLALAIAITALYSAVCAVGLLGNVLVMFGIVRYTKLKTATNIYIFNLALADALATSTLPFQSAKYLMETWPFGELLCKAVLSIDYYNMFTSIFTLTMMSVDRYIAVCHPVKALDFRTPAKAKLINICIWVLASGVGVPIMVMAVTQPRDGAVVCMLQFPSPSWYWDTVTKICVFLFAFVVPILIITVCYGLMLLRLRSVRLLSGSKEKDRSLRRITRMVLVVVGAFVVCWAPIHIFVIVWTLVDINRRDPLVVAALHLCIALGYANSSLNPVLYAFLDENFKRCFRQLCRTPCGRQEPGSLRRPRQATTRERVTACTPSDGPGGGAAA

CC[C@H](C)[C@H](NC(=O)[C@H](CCCN=C(N)N)NC(=O)[C@H](CCCN=C(N)N)NC(=O)[C@H](CC(C)C)NC(=O)[C@H](Cc1ccccc1)NC(=O)CNC(=O)CNC(=O)[C@@H](N)Cc1ccc(O)cc1)C(=O)N[C@@H](CCCN=C(N)N)C(=O)N1CCC[C@H]1C(=O)N[C@@H](CCCCN)C(=O)N[C@@H](CC(C)C)C(=O)N[C@@H](CCCCN)C(N)=O
Emax [1]: 100%
half-life [2]: < 15 min

CC[C@H](C)[C@@H]1NC(=O)[C@@H]2CCCN2C(=O)[C@@H]2CCCN2C(=O)[C@H]([C@@H](C)CC)NC(=O)[C@H](CO)NC(=O)[C@H](CCCCN)NC(=O)[C@H]([C@@H](C)O)NC(=O)[C@@H]2CSSC[C@H](NC1=O)C(=O)N[C@@H](Cc1ccccc1)C(=O)N1CCC[C@H]1C(=O)N[C@@H](CC(=O)O)C(=O)NCC(=O)N[C@@H](CCCNC(=N)N)C(=O)N2
pKi [3]: < 4.52

CC[C@H](C)[C@@H]1NC(=O)[C@H](CCCNC(=N)N)NC(=O)[C@H](CCCNC(=N)N)NC(=O)[C@H](CC(C)C)NC(=O)[C@H](Cc2ccccc2)NC(=O)CNC(=O)CNC(=O)[C@H](Cc2ccc(O)cc2)NC(=O)[C@@H]2CSSC[C@H](NC1=O)C(=O)N[C@@H](Cc1ccccc1)C(=O)N1CCC[C@H]1C(=O)N[C@@H](CC(=O)O)C(=O)NCC(=O)N[C@@H](CCCNC(=N)N)C(=O)N2
pKi ([3]; hek293): 5.49
pEC50 ([4]; hek293): 5.85

Oc1ccc2c3c1O[C@H]1c4[nH]c5c(c4C[C@@]4(O)[C@@H](C2)N(CC2CC2)CC[C@]314)C[C@@]1(O)[C@H]2Cc3ccc(O)c4c3[C@@]1(CCN2CC1CC1)[C@H]5O4
Activity (Mus musculus [5]): inactive

CC[C@H](C)[C@@H]1NC(=O)[C@@H]2CCCN2C(=O)[C@@H]2CCCN2C(=O)[C@H]([C@@H](C)CC)NC(=O)[C@H](CO)NC(=O)[C@H](C)NC(=O)[C@H]([C@@H](C)O)NC(=O)[C@@H]2CSSC[C@H](NC1=O)C(=O)N[C@@H](Cc1ccc(O)cc1)C(=O)NCC(=O)NCC(=O)N[C@@H](Cc1ccccc1)C(=O)N[C@@H](CCCNC(=N)N)C(=O)N2 (cyclo(ASIPPICYGGFRCT); disulfide 7-13)
pKi ([3]; hek293): < 5.00

CC[C@H](C)[C@@H]1NC(=O)[C@@H]2CCCN2C(=O)[C@@H]2CCCN2C(=O)[C@H]([C@@H](C)CC)NC(=O)[C@H](CO)NC(=O)[C@H](C)NC(=O)[C@H]([C@@H](C)O)NC(=O)[C@@H]2CSSC[C@H](NC1=O)C(=O)N[C@H](Cc1ccccc1)C(=O)N[C@H](Cc1ccccc1)C(=O)N[C@H](CC(C)C)C(=O)N[C@H](CCCCN)C(=O)N[C@@H](CCCNC(=N)N)C(=O)N2 (cyclo(ASIPPIC[dF][dF][dL][dK]RCT); disulfide 7-13)
pKi ([3]; hek293): < 5.00

CCCC[C@H]1NC(=O)[C@@H](Cc2ccccc2)NC(=O)[C@@H](Cc2ccccc2)NC(=O)[C@@H]2CSSC[C@H](NC(=O)[C@H](CCCNC(=N)N)NC(=O)[C@@H](CCCNC(=N)N)NC1=O)C(=O)N[C@@H]([C@@H](C)O)C(=O)N[C@@H](C)C(=O)N[C@@H](CO)C(=O)N[C@@H]([C@@H](C)CC)C(=O)N1CCC[C@H]1C(=O)N1CCC[C@H]1C(=O)N[C@@H]([C@@H](C)CC)C(=O)N2 (cyclo(ASIPPIC[dF][dF][dNle][dR]RCT); disulfide 7-13)
pKi ([3]; hek293): < 5.00

CC[C@H](C)[C@@H]1NC(=O)[C@@H]2CCCN2C(=O)[C@H](Cc2ccccc2)NC(=O)CNC(=O)CNC(=O)[C@H](Cc2ccc(O)cc2)NC(=O)[C@H]([C@@H](C)O)NC(=O)[C@@H]2CSSC[C@H](NC1=O)C(=O)N[C@@H](Cc1ccccc1)C(=O)N1CCC[C@H]1C(=O)N[C@@H](CC(=O)O)C(=O)NCC(=O)N[C@@H](CCCNC(=N)N)C(=O)N2 (cyclo(CFPDGRCTYGGFPI); disulfide 1-7)
pKi ([3]; hek293): < 5.00

CC[C@H](C)[C@@H]1NC(=O)[C@@H]2CSSC[C@H](NC(=O)[C@H](CCCCN)NC(=O)[C@H](CC(C)C)NC(=O)[C@H](CCCCN)NC(=O)[C@@H]3CCCN3C(=O)[C@H](CCCNC(=N)N)NC1=O)C(=O)N[C@@H](Cc1ccc(O)cc1)C(=O)NCC(=O)NCC(=O)N[C@@H](Cc1ccccc1)C(=O)N[C@@H](CC(C)C)C(=O)N[C@@H](CCCNC(=N)N)C(=O)N[C@@H](CCCNC(=N)N)C(=O)N2 (cyclo(CIRPKLKCYGGFLRR); disulfide 1-8)
Activity [6]: Active
Activity [7]: Non-Toxic
Activity (Mus musculus [8]): Non-Toxic
Activity (Mus musculus [9]): Active
Activity [10]: Non-Toxic
Activity [11]: Non-Toxic
pEC50 [12]: 5.85
pKi [3]: 7.68
Activity (Mus musculus [13]): Active
pKi (Mu-type opioid receptor): < 5.00
Activity [14]: Active
Activity (Mus musculus [15]): Active
pEC50 [4]: 7.35
pKi [16]: < 5.00
Activity [17]: Non-Toxic
